Data from ChEMBL document CHEMBL1134834, “Quinoxalinylethylpyridylthioureas (QXPTs) as potent non-nucleoside HIV-1 reverse transcriptase (RT) inhibitors. Further SAR studies and identification of a novel orally bioavailable hydrazine-based antiviral agent” (J Med Chem, 2001).
Calls of active or inactive are those of the source. The rule behind the calls is not given here.

How the values were obtained:
NIH3T3 [1] = test: Cytotoxicity on 3T3 fibroblasts (3T3F) murine cell line (O.D.=0.131+/-0.014); assay type: functional; conditions: Mus musculus, read-out: TC50 (the source's name)
CEM-SS [2] = test: Concentration which produces a 50% survival of HIV-1 infected cells relative to uninfected control CEM-SS cells (in vitro anti-HIV activity); assay type: functional, cell-based; conditions: Homo sapiens
How it was run: (§1)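 CEM-SS T4 lymphocytes infected with wild-type HIV-1. Protection from virus-induced cell death is scored against an AZT-treated positive control run under identical conditions. […] SI = IC50/EC50.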

CEM-SS [3] = test: (§2) Concentration which results in 50% survival of uninfected untreated control CEM-SS cells (cytotoxicity of the compound); assay type: functional, cell-based; conditions: Homo sapiens, read-out: IC50 (the source's name)
C8166 [4] = test: Synergistic antiviral activity with AZT (DDI), against HIV-IIIB in C8166 cells; assay type: functional, cell-based; conditions: Homo sapiens
How it was run: (§3)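 C8166 cells infected with HIV-IIIB and treated with compound combined with AZT (or DDI). Combination index calculated by the Chou-Talalay multiple drug effect analysis under both mutually exclusive and mutually nonexclusive assumptions.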

C8166 [5] = test: (§4) Concentration which results in 50% survival of uninfected untreated control C8166 cells (cytotoxicity of the compound); assay type: functional, cell-based; conditions: Homo sapiens
How it was run: (§5)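 Toxicity in uninfected C8166 cells by MTT reduction to formazan, read spectrophotometrically.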

C8166 [6] = test: Antiviral activity alone against HIV-IIIB in C8166 cells; assay type: functional, cell-based; conditions: Homo sapiens
How it was run: (§6)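 C8166 CD4+ T-cell line (HTLV-I genome, only tat expressed) acutely infected with lymphocytotropic HIV-1 IIIB. […] Read-out is HIV-p24 antigen in supernatants. AZT positive control was run at the same time. SI = IC50/EC50.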

[7] = test system: Human immunodeficiency virus 1; test: Concentration which produces a 50% survival of HIV-1 infected cells relative to uninfected control C8166 cells; assay type: functional, organism-based; conditions: Human immunodeficiency virus 1, C8166
C8166 [8] = test: Synergistic antiviral activity of AZT (DDI) with the compound, against HIV-IIIB in C8166 cells; assay type: functional, cell-based; conditions: Homo sapiens; how it was run: as §3
Daudi [9] = test: Cytotoxicity on Daudi Human(DH) cell line (O.D.=0.129+/-0.018); assay type: functional; conditions: read-out: TC50 (the source's name)
Mus musculus [10] = organism: Mus musculus; test: Cytotoxicity on NSO murine cell line (O.D.=0.125+/-0.015); assay type: functional; conditions: read-out: TC50 (the source's name)
[11] = target: T1, Human immunodeficiency virus type 1 reverse transcriptase (Human immunodeficiency virus 1, UniProt Q72547); test: Inhibition of HIV-1 Mutant HIV-1 RT enzymes containing the single amino acid substitution […]
[12] = target: Human immunodeficiency virus type 1 reverse transcriptase (Human immunodeficiency virus 1, UniProt Q72547, V106A); test: Inhibition of HIV-1 Mutant HIV-1 RT enzymes containing the single amino acid substitution V106A
[13] = target: Human immunodeficiency virus type 1 reverse transcriptase (Human immunodeficiency virus 1, UniProt Q72547, Y181I); test: Inhibition of HIV-1 Mutant HIV-1 RT enzymes containing the single amino acid substitution Y181I
[14] = target: Human immunodeficiency virus type 1 reverse transcriptase (Human immunodeficiency virus 1, UniProt Q72547, Y188L); test: Inhibition of HIV-1 Mutant HIV-1 RT enzymes containing the single amino acid substitution Y188L
[15] = target: T1, Human immunodeficiency virus type 1 reverse transcriptase; test: Inhibition of HIV-1 wild-type RT
[16] = Cytotoxicity on normal human lymphocytes(HL) (O.D.=0.114+/-0.01); assay type: functional; conditions: read-out: TC50 (the source's name)
[17] = (§7) Selectivity index was determined in C8166 cells; assay type: functional; how it was run: as §6
[18] = Selectivity index was determined in CEM-SS cells; assay type: functional; how it was run: as §1
[19] = target: Human immunodeficiency virus type 1 reverse transcriptase (Human immunodeficiency virus 1, UniProt Q72547, K103N); test: Inhibition of HIV-1 Mutant HIV-1 RT enzymes containing the single amino acid substitution K103N
NIH3T3 [20] = test: cytotoxicity on 3T3 fibroblasts (3T3F) murine cell line (O.D.=0.131+/-0.014); assay type: functional; conditions: Mus musculus, read-out: TC50 (the source's name)
CEM-SS [21] = test: as §2; assay type: cell-based; conditions: Homo sapiens
Daudi [22] = test: cytotoxicity on Daudi Human(DH) cell line (O.D.=0.129+/-0.018); assay type: functional; conditions: read-out: TC50 (the source's name)
[23] = test system: Human immunodeficiency virus 1; test: Inhibition of HIV-1-p24 antigen production in monocyte-macrophages (in vitro anti-HIV-1 activity); assay type: functional, organism-based
How it was run: (§8)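 Macrophages from adherent PBMC (10^6/mL, RPMI-1640 with 20% heat-inactivated FCS), 10^5 per well, >95% pure, infected with monocytotropic HTLV-III Ba-L. Antiviral activity read 14 days after infection. […] SI = IC50/EC50. AZT control run in parallel.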

Mus musculus [24] = organism: Mus musculus; test: cytotoxicity on NSO murine cell line (O.D.=0.125+/-0.015); assay type: functional; conditions: read-out: TC50 (the source's name)
[25] = Selectivity index between IC50 of HIV-1-p24 and EC50 of HIV-1-p24 (IC50/EC50); assay type: functional; how it was run: as §8
[26] = Selectivity index (IC50/EC50) was determined in C8166 cells; assay type: functional
[27] = test system: Human immunodeficiency virus 1; test: Inhibition of HIV-1-p24 antigen production in monocyte-macrophages (cytotoxicity of the compound); assay type: organism-based; how it was run: as §8
[28] = cytotoxicity on normal human lymphocytes(HL) (O.D.=0.114+/-0.01); conditions: read-out: TC50 (the source's name)
[29] = Selectivity index (IC50/EC50) was determined in CEM-SS cells; assay type: functional
How it was run: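 CEM-SS (T4 lymphocyte) cells infected with wild-type HIV-1 were scored for protection from virus-induced cell death. […] SI = IC50/EC50. An AZT-treated positive control was run in parallel under identical conditions.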

[30] = target: Human immunodeficiency virus type 1 protease (Human immunodeficiency virus 1) (UniProt Q72874); test: Inhibition of HIV-1 Mutant HIV-1 RT enzymes containing the single amino acid substitution K103N; NA means Not active
How it was run: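 Template poly(rA)oligo(dT) 10:1 (0.3 µM 3′-OH ends) with 10 µM [3H]-dTTP, 37 °C. TCA-precipitable radioactivity counted. Ki from Lineweaver-Burk and Dixon plots, inhibitor 0.2-5 Ki, triplicate.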

C8166 [31] = test: as §4; assay type: cell-based; conditions: Homo sapiens; how it was run: as §5
C8166 [32] = test: as §7; assay type: functional, Homo sapiens; how it was run: as §6

Question: What does the source list for `O=c1c2nccn2c2ccccc2n1CCNC(=S)Nc1ccc(Br)cn1`?
Answer: CC50 (NIH3T3 [1]): 690 µM; EC50 (CEM-SS [2]): 0.013 µM; CC50 (CEM-SS [3]): > 2 µM; EC50 (C8166 [4]): 0.46 µM; IC50 (C8166 [5]): 88 µM; EC50 (C8166 [6]): 0.588 µM; EC50 [7]: 0.32 µM; EC50 (C8166 [8]): 0.066 µM; CC50 (Daudi [9]): 680 µM; CC50 (Mus musculus [10]): 680 µM; Ki [11]: 1 µM; Ki [12]: 0.35 µM; Ki [13]: 1.4 µM; Ki [14]: 5 µM; Ki [15]: 0.25 µM; CC50 [16]: 670 µM; SI [17]: 275; SI [18]: >150; Ki [19]: 0.24 µM

Question: What does the source list for `O=c1c2cccn2c2ccc(F)cc2n1CC/N=C(\S)Nc1ccc(Br)cn1`?
Answer: CC50 (NIH3T3 [20]): 20 µM; EC50 (CEM-SS [2]): 0.063 µM; IC50 (CEM-SS [21]): > 200 µM; EC50 (C8166 [4]): 0.057 µM; IC50 (C8166 [5]): 15 µM; EC50 (C8166 [6]): 0.066 µM; EC50 [7]: 0.032 µM; EC50 (C8166 [8]): 0.085 µM; CC50 (Daudi [22]): 19 µM; EC50 [23]: 0.004 µM; CC50 (Mus musculus [24]): 20 µM; Ki [11]: 0.7 µM; Ki [12]: 0.04 µM; Ki [13]: 1 µM; Ki [14]: 1.2 µM; Ki [15]: 0.029 µM; SI [25]: 12200; SI [26]: 468; IC50 [27]: 49 µM; CC50 [28]: 20 µM; SI [29]: >3170; Ki [19]: 0.65 µM

Question: With `O=c1c2cccn2c2cccc(F)c2n1CC/N=C(\S)Nc1ccc(Br)cn1` as the molecule, how does the CC50 (NIH3T3 [1]) read?
Answer: Its CC50 is 1000 µM.

Question: And the EC50 (CEM-SS [2])?
Answer: Its EC50 is 0.00047 µM.

Question: And the CC50 (CEM-SS [3])?
Answer: The CC50 was > 0.02 µM.

Question: What about the EC50 (C8166 [4]) of the same molecule?
Answer: Its EC50 is 0.002 µM.

Question: And the IC50 (C8166 [5])?
Answer: Its IC50 is 200 µM.

Question: What about the EC50 (C8166 [6]) of the same molecule?
Answer: The EC50 was 0.025 µM.

Question: And the EC50 [7]?
Answer: The EC50 was 0.025 µM.

Question: What about the EC50 (C8166 [8]) of the same molecule?
Answer: The EC50 was 0.003 µM.

Question: And the CC50 (Daudi [9])?
Answer: The CC50 was 1000 µM.

Question: What about the EC50 [23] of the same molecule?
Answer: The EC50 was 0.002 µM.

Question: And the CC50 (Mus musculus [10])?
Answer: Its CC50 is 1000 µM.

Question: What about the Ki [11] of the same molecule?
Answer: The Ki was 0.17 µM.

Question: And the Ki [12]?
Answer: Its Ki is 0.015 µM.

Question: And the Ki [13]?
Answer: The Ki was 0.2 µM.

Question: And the Ki [14]?
Answer: Its Ki is 0.2 µM.

Question: And the Ki [15]?
Answer: The Ki was 0.009 µM.

Question: And the CC50 [16]?
Answer: Its CC50 is 960 µM.

Question: What about the SI [25] of the same molecule?
Answer: The SI was 8800.

Question: What about the SI [17] of the same molecule?
Answer: The SI was 7990.

Question: What about the SI [18] of the same molecule?
Answer: Its SI is >43.

Question: What about the IC50 [27] of the same molecule?
Answer: The IC50 was 17 µM.

Question: What about the Ki [19] of the same molecule?
Answer: Its Ki is 0.16 µM.

Question: Which Ki [15] does the source give for `S=C(NNc1nc2ccccc2n2cccc12)Nc1ccc(Br)cn1` here?
Answer: The Ki was 1.9 µM.

Question: For `O=c1c2cccn2c2c(F)cc(F)cc2n1CC/N=C(\S)Nc1ccc(Br)cn1`, which EC50 (CEM-SS [2]) is on record?
Answer: Its EC50 is 0.085 µM.

Question: And the IC50 (CEM-SS [21])?
Answer: Its IC50 is > 2 µM.

Question: And the NA [30]?
Answer: The NA was “inactive”.

Question: What about the SI [18] of the same molecule?
Answer: Its SI is >23.

Question: What does the source list for `CC(C)=CCN1Cc2c(Cl)ccc3[nH]c(=S)n(c23)C[C@@H]1C` [TIVIRAPINE]?
Answer: EC50 [7]: 0.03 µM; SI [17]: 1670; IC50 (C8166 [31]): 50 µM

Question: Which CC50 (NIH3T3 [1]) does the source give for `S=C(NCCOc1nc2cc(Cl)ccc2n2cccc12)Nc1ccc(Br)cn1` here?
Answer: The CC50 was > 1000 µM.

Question: What about the SI (C8166 [32]) of the same molecule?
Answer: Its SI is 3720.

Question: What about the IC50 (C8166 [5]) of the same molecule?
Answer: Its IC50 is 93 µM.

Question: What about the EC50 [7] of the same molecule?
Answer: The EC50 was 0.025 µM.

Question: And the CC50 (Daudi [9])?
Answer: Its CC50 is > 1000 µM.

Question: And the CC50 (Mus musculus [10])?
Answer: The CC50 was > 1000 µM.

Question: What about the Ki [11] of the same molecule?
Answer: The Ki was 0.12 µM.

Question: And the Ki [12]?
Answer: Its Ki is 0.12 µM.

Question: And the Ki [13]?
Answer: The Ki was 0.09 µM.

Question: What about the Ki [14] of the same molecule?
Answer: The Ki was 0.1 µM.

Question: What about the CC50 [16] of the same molecule?
Answer: The CC50 was > 1000 µM.

Question: And the Ki [19]?
Answer: Its Ki is 0.21 µM.

Question: With `Cc1cc2nc(OCCNC(=S)Nc3ccc(Br)cn3)c3cccn3c2cc1C` as the molecule, how does the Ki [11] read?
Answer: Its Ki is 0.5 µM.

Question: What about the Ki [12] of the same molecule?
Answer: The Ki was 0.15 µM.

Question: What about the Ki [13] of the same molecule?
Answer: Its Ki is 0.66 µM.

Question: And the Ki [14]?
Answer: Its Ki is 1.5 µM.

Question: And the Ki [15]?
Answer: The Ki was 0.22 µM.

Question: And the Ki [19]?
Answer: The Ki was 0.45 µM.
